From ChEMBL document CHEMBL3124791 (J Med Chem, 2014)
Values after ≈ are worked out from the molar mass of the structure shown. Active and inactive are the calls of the source. The rule behind the calls is not given here.

Columns and labels:
Tubulin (Homo sapiens) [1] = target: T1, Tubulin (Homo sapiens) (UniProt P68371+Q9H4B7+P0DPH7+P68366+Q13509+Q71U36+P04350+Q3ZCM7+P07437+P68363+Q9BQE3+Q6PEY2+Q13885+Q9BVA1+Q9BUF5); experiment: Displacement of [3H]colchine from tubulin (unknown origin) at 1 uM after 10 mins; assay type: protein-complex assay
KB = experiment: Cytotoxicity against human KB cells by SRB assay; assay type: functional
Procedure, shortened: (§1)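 Sulforhodamine B growth assay across A-549, KB, P-gp-expressing KBvin and DU145 lines. […] Mean ± SD, at least triplicate.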

[2] = Aqueous solubility of the compound in phosphate buffer at pH 7.4 after 4 hrs by HPLC-UV method; assay type: physicochemical; conditions: pH 7.4, 4 h
DU-145 = experiment: Cytotoxicity against human DU145 cells by SRB assay; assay type: functional; procedure, shortened: as §1
Mus musculus [3] = experiment: Toxicity in athymic Balb/c nu/nu mouse xenografted with human MCF7 cells assessed as death at 4 mg/kg, iv administered as Q3D X 6 regimen; assay type: organism-based; design: dose 4 mg/kg, route intravenous; conditions: in vivo
Procedure, shortened: (§2)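 At 100–300 mm3 tumors, mice sorted into treated and control groups (n = 7). Dosing 4 mg/kg i.v. every 3 days; vehicle 5% PEG400/PBS. Stopped when control tumors reached about 1500 mm3; tumors excised and weighed. Inhibitory rate = [1 − mean treated/control tumor weight] × 100; body weight and deaths recorded.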

Liver microsome = experiment: Half life in human liver microsomes at 1 uM by LC-MS analysis; assay type: ADME
Mus musculus [4] = experiment: Toxicity in athymic Balb/c nu/nu mouse xenografted with human MCF7 cells assessed as change in body weight at 4 mg/kg, iv administered as Q3D X 6 regimen (reference value: 0.10%); assay type: organism-based; design: dose 4 mg/kg, route intravenous; conditions: in vivo; procedure, shortened: as §2
Tubulin (Homo sapiens) [5] = target: T1, Tubulin (Homo sapiens); experiment: Displacement of [3H]colchine from tubulin (unknown origin) at 5 uM after 10 mins; assay type: protein-complex assay
MCF7 = experiment: Antitumor activity against human MCF7 cells xenografted in athymic Balb/c nu/nu mouse assessed as tumor growth inhibition at 4 mg/kg, iv administered as Q3D X 6 regimen; assay type: functional; procedure, shortened: as §2
Tubulin = experiment: Inhibition of tubulin (unknown origin) polymerization incubated for 15 mins prior to GTP addition measured after 20 mins by turbidimetry; assay type: protein-complex assay, Homo sapiens
[6] = Cytotoxicity against human KBVIN cells by SRB assay; assay type: functional; procedure, shortened: as §1
A549 [7] = experiment: Cytotoxicity against human A549 cells by SRB assay; assay type: functional; procedure, shortened: as §1
Tubulin (Homo sapiens) [8] = target: T1, Tubulin (Homo sapiens); experiment: Inhibition of tubulin polymerization in human A549 cells assessed as disappearance of microtubule network at 100 nM after 24 hrs by Hoechst 33342 staining-based immunocytochemistry relative to control; assay type: cell-based
Canis lupus familiaris [9] = species on record: Canis lupus familiaris; experiment: (§3) Competitive inhibition of dog brain tubulin using colchicine as substrate incubated for 45 mins prior to substrate addition measured after 45 mins by fluorescence assay
Procedure, shortened: (§4)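 Dog brain tubulin 4 μM in 25 mM PIPES pH 6.8, 1 mM EGTA, 3 mM MgCl2, preincubated with compound (0.1–10 μM) 45 min at 37 °C. […] Mean ± SD, at least three replicates.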

[10] = as §3; design: species or system Canis lupus familiaris; procedure, shortened: as §4
Tubulin (Homo sapiens) [11] = target: T1, Tubulin (Homo sapiens); experiment: Inhibition of tubulin polymerization in human A549 cells assessed as disappearance of microtubule network at 3 nM after 24 hrs by Hoechst 33342 staining-based immunocytochemistry relative to control; assay type: cell-based
Procedure, shortened: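 A549 cells exposed to compound 24 h (0.1% DMSO control), fixed in 4% paraformaldehyde, permeabilized with 0.1% Triton X-100, blocked with 5% BSA. Stained with anti-α-tubulin (1:2000, 2 h) and a fluorescent anti-mouse secondary (1 h), nuclei with Hoechst 33342. Imaged at 20× for microtubule network loss.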

Canis lupus familiaris [12] = species on record: Canis lupus familiaris; experiment: Competitive inhibition of dog brain tubulin using BODIPY FL-vinblastine as substrate at 30 to 100 uM incubated for 30 mins prior to substrate addition measured after 30 mins by fluorescence assay
Procedure, shortened: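 Tubulin 4 μM from fresh dog brain in 25 mM PIPES pH 6.8, 1 mM EGTA, 3 mM MgCl2, preincubated with compound (10, 30, 100 μM) 30 min at 37 °C. BODIPY FL-vinblastine 2 μM then added for another 30 min. Fluorescence (ex 470/em 515 nm) decrease converted to % inhibition. Mean ± SD of at least three independent experiments.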

A549 [13] = experiment: Cell cycle arrest in human A549 cells assessed as accumulation at G2/M phase at 3 nM after 24 hrs by propidium iodide staining-based FACS analysis; assay type: functional
Procedure, shortened: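 A549 cells treated 24 h (0.1% DMSO control), washed in PBS, fixed in 70% ice-cold ethanol at 4 °C for 24 h. RNase (0.05 mg/mL, 37 °C, 30 min), then propidium iodide 0.05 mg/mL for 30 min at rt in the dark. Cell-cycle distribution read by flow cytometry.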

A549 [14] = experiment: Cell cycle arrest in human A549 cells assessed as accumulation at G2/M phase after 24 hrs by propidium iodide staining-based FACS analysis; assay type: functional
Canis lupus familiaris [15] = species on record: Canis lupus familiaris; conditions: 10 uM
A549 [16] = experiment: Cell cycle arrest in human A549 cells assessed as accumulation at G2/M phase at 300 nM after 24 hrs by propidium iodide staining-based FACS analysis; assay type: functional

Row | Compound | GI50 (KB) [nM] | GI50 (DU-145) [nM] | GI50 [6] [nM] | GI50 (A549 [7]) [nM] | also measured
1 | COc1ccc2c(c1)N(C)C(=O)CN2c1nc(C)nc2ccccc12 | 17 | 22 | 25 | 19 | inhibition (Tubulin (Homo sapiens) [1]): 82%; solubility [2]: 4.2 µg/mL (≈ 12.6 µM); Activity (Mus musculus [3]): Non-toxic; t1/2 (Liver microsome): 22 min; Activity (Mus musculus [4]): 2.28%; inhibition (Tubulin (Homo sapiens) [5]): 96%; inhibition in vivo at 4 mg/kg (MCF7): 51%; IC50 (Tubulin): 1300 nM
2 | COc1ccc2c(c1)CCN2c1nc(C)nc2ccccc12 | 320 | 243 | 216 | 268 | 
3 | COc1ccc2c(c1)CCN2c1nc(Cl)nc2ccccc12 | 227 | 165 | 197 | 233 | 
4 | Cc1ccc2c(c1)CCCN2c1nc(C)nc2ccccc12 | 204 | 187 | 176 | 211 | 
5 | CC(=O)O[C@H]1C(=O)[C@@]2(C)[C@H]([C@H](OC(=O)c3ccccc3)[C@]3(O)C[C@H](OC(=O)[C@H](O)[C@@H](NC(=O)c4ccccc4)c4ccccc4)C(C)=C1C3(C)C)[C@]1(OC(C)=O)CO[C@@H]1C[C@@H]2O [PACLITAXEL] | 6.4 | 6 | 1210 | 7.6 | inhibition (Tubulin (Homo sapiens) [8]): inactive
6 | COc1ccc2c(c1)C(=O)CCN2c1nc(Cl)nc2ccccc12 | 28 | 31 | 33 | 27 | 
7 | COc1ccc2c(c1)CCCN(c1nc(Cl)nc3ccccc13)C2 | 11300 | 6810 | 5450 | 7570 | 
8 | COc1ccc2c(c1)C(=O)CCN2c1nc(C)nc2ccccc12 | 19 | 21 | 21 | 24 | inhibition (Tubulin (Homo sapiens) [1]): 56%; solubility [2]: 1.21 µg/mL (≈ 3.79 µM); t1/2 (Liver microsome): 20.89 min; inhibition (Tubulin (Homo sapiens) [5]): 87%; IC50 (Tubulin): 940 nM
9 | COc1ccc2c(c1)CCCCN2c1nc(C)nc2ccccc12 | 19 | 18 | 20 | 21 | inhibition (Tubulin (Homo sapiens) [1]): 46%; solubility [2]: 2.94 µg/mL (≈ 9.2 µM); t1/2 (Liver microsome): 24.85 min; inhibition (Tubulin (Homo sapiens) [5]): 89%; IC50 (Tubulin): 870 nM
10 | COc1ccc2c(c1)CCCN2c1nc(C)nc2ccccc12 |  |  |  |  | Activity (Mus musculus [4]): -15.7%; inhibition in vivo at 4 mg/kg (MCF7): 47.3%
11 | COc1ccc2c(c1)NC(=O)CN2c1nc(C)nc2ccccc12 | 2.3 | 1.9 | 2.2 | 3.2 | inhibition (Tubulin (Homo sapiens) [1]): 93%; inhibition (Canis lupus familiaris [9]): Dose-dependent effect; IC50 [10]: 550 nM; Activity (Mus musculus [3]): Toxic; t1/2 (Liver microsome): 54.81 min; inhibition (Tubulin (Homo sapiens) [11]): Active; inhibition (Canis lupus familiaris [12]): inactive; Activity (A549 [13]): Active; Activity (A549 [14]): Dose-dependent effect; inhibition (Tubulin (Homo sapiens) [5]): 99%
12 | COc1ccc2c(c1)OCCN2c1nc(C)nc2ccccc12 | 211 | 198 | 169 | 189 | 
13 | CC[C@]1(O)C[C@H]2CN(CCc3c([nH]c4ccccc34)[C@@](C(=O)OC)(c3cc4c(cc3OC)N(C=O)[C@H]3[C@@](O)(C(=O)OC)[C@H](OC(C)=O)[C@]5(CC)C=CCN6CC[C@]43[C@@H]65)C2)C1 |  |  |  |  | inhibition (Canis lupus familiaris [15]): 50%
14 | Cc1nc(N2CCCc3cc(Br)ccc32)c2ccccc2n1 | 178 | 198 | 169 | 211 | 
15 | COc1ccc2c(c1)CCCN2c1nc(Cl)nc2ccccc12 |  |  |  |  | Activity (Mus musculus [3]): Non-toxic; Activity (Mus musculus [4]): -7.9%; inhibition in vivo at 4 mg/kg (MCF7): 22.9%
16 | COc1ccc2c(c1)C(O)CCN2c1nc(C)nc2ccccc12 (centres undefined) | 18 |  | 17 | 19 | inhibition (Tubulin (Homo sapiens) [1]): 75%; solubility [2]: 8.72 µg/mL (≈ 27.1 µM); t1/2 (Liver microsome): 42.44 min; inhibition (Tubulin (Homo sapiens) [5]): 94%; IC50 (Tubulin): 970 nM
17 | COc1cc2c(c(OC)c1OC)-c1ccc(OC)c(=O)cc1[C@@H](NC(C)=O)CC2 |  |  |  |  | Activity (A549 [14]): Dose-dependent effect; Activity (A549 [16]): Active
18 | COc1ccc2c(c1)CCCCN2c1nc(Cl)nc2ccccc12 | 227 | 165 | 197 | 191 | 
19 | COc1ccc2c(c1)OCCN2c1nc(Cl)nc2ccccc12 | 153 | 169 | 195 | 199 | 
20 | COc1ccc2c(c1)CCCN(c1nc(C)nc3ccccc13)C2 | 19600 | 14600 | 14800 | 16700 | 
21 | Cc1ccc2c(c1)CCCN2c1nc(Cl)nc2ccccc12 | 48 | 57 | 46 | 43 | 
